In ChEMBL document CHEMBL3872269, “Design, synthesis and cytotoxic activities of scopoletin-isoxazole and scopoletin-pyrazole hybrids” (Bioorg Med Chem Lett, 2017):

Tests used:
[1] = Growth inhibition of human HuH7 cells after 48 hrs by MTT assay; type: functional, cell-based; conditions: Huh-7, 48 h
In short: (§1)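 In vitro cytotoxicity screen on human cell lines. Value reported as IC50, the concentration causing 50% inhibition of the cells.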

[2] = Growth inhibition of human HCT116 cells after 48 hrs by MTT assay; type: functional, cell-based; conditions: HCT-116, 48 h; in short: as §1
[3] = Growth inhibition of human SW620 cells after 48 hrs by MTT assay; type: functional, cell-based; conditions: SW-620, 48 h; in short: as §1
[4] = Growth inhibition of human HFL1 cells after 48 hrs by MTT assay; type: cell-based; conditions: HFL1, 48 h; in short: as §1

COc1cc2cc(NC(=O)c3c(C)noc3-c3ccccc3)c(=O)oc2cc1OCCN1CCOCC1
IC50 [1]: > 25 µM
IC50 [2]: 20.9 µM
IC50 [3]: > 25 µM

COc1cc2cc(NC(=O)c3c(C)noc3-c3ccccc3F)c(=O)oc2cc1OCCN1CCOCC1
IC50 [1]: 14.7 µM
IC50 [2]: 15.6 µM
IC50 [4]: 68.5 µM
IC50 [3]: 13.9 µM

COc1cc2cc(NC(=O)c3c(C)noc3-c3ccc(Cl)cc3)c(=O)oc2cc1OCCN1CCOCC1
IC50 [1]: > 25 µM
IC50 [2]: > 25 µM
IC50 [3]: > 25 µM

COc1cc2ccc(=O)oc2cc1OC(=O)c1c(C)noc1-c1ccccc1F
IC50 [1]: > 25 µM
IC50 [2]: > 25 µM
IC50 [3]: > 25 µM

COc1cc2ccc(=O)oc2cc1OC(=O)c1c(C)noc1-c1ccc(Cl)cc1
IC50 [1]: 12.4 µM
IC50 [2]: 10.9 µM
IC50 [4]: 42.2 µM
IC50 [3]: 12.7 µM

CCN(CC)CCNC(=O)c1c(C)[nH]c(/C=C2\C(=O)Nc3ccc(F)cc32)c1C [SUNITINIB]
IC50 [1]: 3.03 µM
IC50 [2]: 5.62 µM
IC50 [3]: 6.25 µM

COc1cc2ccc(=O)oc2cc1OC(=O)c1c(C)noc1-c1ccccc1
IC50 [1]: > 25 µM
IC50 [2]: 22.7 µM
IC50 [4]: 69.3 µM
IC50 [3]: 23.4 µM

COc1cc2ccc(=O)oc2cc1O [SCOPOLETIN]
IC50 [1]: > 25 µM
IC50 [2]: > 25 µM
IC50 [3]: > 25 µM

COc1cc2ccc(=O)oc2cc1OC(=O)c1c(C)noc1-c1ccc([N+](=O)[O-])cc1
IC50 [1]: 8.76 µM
IC50 [2]: 9.21 µM
IC50 [4]: 90.9 µM
IC50 [3]: 9.83 µM

COc1cc2ccc(=O)oc2cc1OC(=O)c1c(-c2ccc(Cl)cc2)n[nH]c1C
IC50 [1]: 16.2 µM
IC50 [2]: 13.8 µM
IC50 [4]: 47 µM
IC50 [3]: 17.1 µM

COc1cc2cc(NC(=O)c3c(C)noc3-c3ccc([N+](=O)[O-])cc3)c(=O)oc2cc1OCCN1CCOCC1
IC50 [1]: 12.1 µM
IC50 [2]: 10.3 µM
IC50 [4]: 74.2 µM
IC50 [3]: 10.5 µM

COc1cc2ccc(=O)oc2cc1OC(=O)c1c(-c2ccccc2F)n[nH]c1C
IC50 [1]: > 25 µM
IC50 [2]: > 25 µM
IC50 [3]: > 25 µM

COc1cc2ccc(=O)oc2cc1OC(=O)c1c(-c2ccc([N+](=O)[O-])cc2)n[nH]c1C
IC50 [1]: > 25 µM
IC50 [2]: > 25 µM
IC50 [3]: > 25 µM

COc1cc2ccc(=O)oc2cc1OC(=O)c1c(-c2ccccc2)n[nH]c1C
IC50 [1]: > 25 µM
IC50 [2]: > 25 µM
IC50 [3]: > 25 µM
